Reference: ChEMBL document CHEMBL4665652, “Discovery of novel quinoline sulphonamide derivatives as potent, selective and orally active RORγ inverse agonists” (Bioorg Med Chem Lett, 2019)

Tests used:
Cytochrome P450 3A4 = Cytochrome P450 3A4 (Homo sapiens, UniProt P08684); assay: Drug metabolism assessed as CYP3A4 (unknown origin) mediated metabolite formation; assay type: ADME
[1] = Half life in mouse at 100 mg/kg, po; assay type: ADME, organism-based; settings: in vivo
Method in brief: (§1)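 Oral ascending-dose PK in mice at 100 mg/kg (ratios against 10 mg/kg), given as a suspension in 1% methylcellulose 400cp + 0.1% Poloxamer. Cmax, AUClast and t1/2 come from plasma profiles.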

[2] = Ratio of Cmax in mouse at 100 mg/kg, po to Cmax in mouse at 10 mg/kg, po; assay type: ADME, organism-based; settings: in vivo; method in brief: as §1
[3] = Half life in mouse at 30 mg/kg, po; assay type: ADME, organism-based; settings: in vivo
Method in brief: (§2)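 Mice dosed orally at 10, 30 or 100 mg/kg as a suspension in 1% methylcellulose 400cp + 0.1% Poloxamer (188). Tmax, Cmax, AUClast and oral t1/2 were taken from plasma concentration–time profiles. Ratios are the value at each dose over the value at 10 mg/kg.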

[4] = Tmax in mouse at 100 mg/kg, po; assay type: ADME, organism-based; settings: in vivo
Method in brief: (§3)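 Mice dosed orally with an ascending-dose series at 10, 30 and 100 mg/kg. Compound given as a suspension in 1% methylcellulose 400cp + 0.1% poloxamer. Plasma Tmax taken from the concentration profiles. The Cmax ratio is expressed relative to the 10 mg/kg dose.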

[5] = AUClast in mouse at 30 mg/kg, po; assay type: ADME, organism-based; parameters: time 0 - last, route oral, dose 30 mg/kg; settings: in vivo; method in brief: as §2
[6] = Tmax in mouse at 30 mg/kg, po; assay type: ADME, organism-based; settings: in vivo; method in brief: as §3
[7] = Cmax in mouse at 30 mg/kg, po; assay type: ADME, organism-based; parameters: route oral, dose 30 mg/kg; settings: in vivo; method in brief: as §2
[8] = Half life in mouse at 10 mg/kg, po; assay type: ADME, organism-based; settings: in vivo; method in brief: as §2
Mus musculus [9] = assay: Immunosuppressive activity in PLP (139 to 151 residues)-induced experimental autoimmune encephalomyelitis mouse model assessed as reduction in disease onset at 100 mg/kg, po administered bid starting from immunization relative to control; assay type: functional
Method in brief: (§4)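 EAE induced in mice by immunization with proteolipid protein peptide PLP139-151; ascending paralysis develops 10–12 days post-immunization. Compound dosed orally b.i.d. starting from immunization. Disease onset/incidence scored relative to control.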

Mus musculus [10] = assay: Immunosuppressive activity in PLP (139 to 151 residues)-induced experimental autoimmune encephalomyelitis mouse model assessed as reduction in disease onset at 60 mg/kg, po administered bid starting from immunization relative to control; assay type: functional; method in brief: as §4
[11] = (§5) In vivo inverse agonist activity at RORgamma in MOG(35-55) peptide/PTX-induced mechanistic C57BL/6 mouse model assessed as anti-CD3 induced IL-2 level in serum at 30 mg/kg, po dosed for 5 days during MOG/PTX priming and followed by 45 mins prior to anti-CD3 challenge and measured after 2 hrs relative to control; assay type: functional; settings: time 5 day
Method in brief: (§6)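 Mice immunized with mouse MOG35-55 peptide plus pertussis toxin. After 5 days, compound given orally as a suspension in methylcellulose 400cp + 1% poloxamer, 45 min before an anti-CD3 challenge. Circulating cytokines measured 2 h later. Comparison vs vehicle by Dunnett post test.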

[12] = as §5, with “10” for “30”; assay type: functional; settings: time 5 day; method in brief: as §6
[13] = as §5, with “IFNgamma” for “IL-2”, “100” for “30”; assay type: functional; settings: time 5 day; method in brief: as §6
[14] = as §5, with “IFNgamma” for “IL-2”; assay type: functional; settings: time 5 day; method in brief: as §6
[15] = as §5, with “IFNgamma” for “IL-2”, “10” for “30”; assay type: functional; settings: time 5 day; method in brief: as §6
[16] = as §5, with “IL-6” for “IL-2”; assay type: functional; settings: time 5 day; method in brief: as §6
[17] = as §5, with “IL-6” for “IL-2”, “10” for “30”; assay type: functional; settings: time 5 day; method in brief: as §6
[18] = as §5, with “IL-22” for “IL-2”, “10” for “30”; assay type: functional; settings: time 5 day; method in brief: as §6
[19] = as §5, with “IL-17F” for “IL-2”, “100” for “30”; assay type: functional; settings: time 5 day; method in brief: as §6
[20] = as §5, with “IL-17F” for “IL-2”, “10” for “30”; assay type: functional; settings: time 5 day; method in brief: as §6
[21] = as §5, with “IL-17A” for “IL-2”, “100” for “30”; assay type: functional; settings: time 5 day; method in brief: as §6
[22] = as §5, with “IL-17A” for “IL-2”; assay type: functional; settings: time 5 day; method in brief: as §6
[23] = Oral bioavailability in mouse at 10 mg/kg; assay type: ADME, organism-based; settings: in vivo
Method in brief: (§7)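 Mouse PK with iv 1 mg/kg and po 10 mg/kg, oral dose as a suspension in 1% methylcellulose 400cp + 0.1% Poloxamer 188. Plasma clearance (total and unbound), iv t1/2 and oral bioavailability F were derived from the iv and po profiles.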

[24] = Plasma clearance in mouse at 10 mg/kg, po or 1 mg/kg, iv; assay type: ADME, organism-based; method in brief: as §7
[25] = AUClast in mouse at 10 mg/kg, po; assay type: ADME, organism-based; parameters: route oral, time 0 - last, dose 10 mg/kg; settings: in vivo; method in brief: as §2
[26] = Tmax in mouse at 10 mg/kg, po; assay type: ADME, organism-based; settings: in vivo; method in brief: as §3
[27] = as §5, with “TNFalpha” for “IL-2”, “10” for “30”; assay type: functional; settings: time 5 day; method in brief: as §6
[28] = as §5, with “TNFalpha” for “IL-2”; assay type: functional; settings: time 5 day; method in brief: as §6
[29] = as §5, with “TNFalpha” for “IL-2”, “100” for “30”; assay type: functional; settings: time 5 day; method in brief: as §6
Mus musculus [30] = assay: Immunosuppressive activity in PLP (139 to 151 residues)-induced experimental autoimmune encephalomyelitis mouse model assessed as incidence of disease at 30 mg/kg, po administered bid starting from immunization relative to control; assay type: functional; method in brief: as §4
Mus musculus [31] = assay: In vivo inverse agonist activity at RORgamma in po dosed MOG(35-55) peptide/PTX-induced mechanistic C57BL/6 mouse model assessed as anti-CD3 induced IL-22 level in serum dosed for 5 days during MOG/PTX priming and followed by 45 mins prior to anti-CD3 challenge and measured after 2 hrs relative to control; assay type: functional, organism-based; settings: dose mg/kg 10-100, time 5.0 day; method in brief: as §6

Sequence of Cytochrome P450 3A4 (P08684 whole entry): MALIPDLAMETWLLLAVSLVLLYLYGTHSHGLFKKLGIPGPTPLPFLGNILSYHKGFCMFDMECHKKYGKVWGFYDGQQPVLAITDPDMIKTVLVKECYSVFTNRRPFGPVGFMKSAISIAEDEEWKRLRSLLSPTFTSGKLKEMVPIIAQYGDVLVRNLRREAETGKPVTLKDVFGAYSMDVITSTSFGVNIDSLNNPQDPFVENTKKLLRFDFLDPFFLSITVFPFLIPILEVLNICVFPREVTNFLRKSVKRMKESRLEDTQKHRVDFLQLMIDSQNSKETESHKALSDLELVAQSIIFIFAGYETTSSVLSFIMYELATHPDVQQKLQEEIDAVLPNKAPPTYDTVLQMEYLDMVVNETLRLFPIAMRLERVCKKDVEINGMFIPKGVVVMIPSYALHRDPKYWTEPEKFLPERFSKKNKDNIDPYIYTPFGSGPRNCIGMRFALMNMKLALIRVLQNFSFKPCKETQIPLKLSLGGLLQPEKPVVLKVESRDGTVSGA

Fm (Cytochrome P450 3A4): 87%
half-life [1]: 2.2 h
Ratio [2]: 8.3
half-life [3]: 1 h
Tmax [4]: 3 h
AUC(0-t) [5]: 34200 ng·h/mL
Tmax [6]: 0.25 h
Cmax [7]: 11800 ng/mL
half-life [8]: < 1 h
bioavailability [23]: 64%
clearance [24]: 27.5 mL/min/kg
AUC(0-t) [25]: 3900 ng·h/mL
Tmax [26]: 0.25 h
SMILES: CNC(=O)[C@@H]1CCCN1S(=O)(=O)c1ccc(Cl)c(COc2cccc3c(-c4cncn4C)cc(C(C)C)nc23)c1Cl
inhibition in vivo at 100 mg/kg (Mus musculus [9]): 76%
inhibition in vivo at 60 mg/kg (Mus musculus [10]): 81%
Activity [11]: -30%
Activity [12]: -39%
Activity [13]: -81%
Activity [14]: -45%
Activity [15]: -39%
Activity [16]: -56%
Activity [17]: -29%
Activity [18]: -16%
Activity [19]: -60%
Activity [20]: -20%
Activity [21]: -62%
Activity [22]: -52%
Activity [27]: -22%
Activity [28]: -27%
Activity [29]: -32%
Activity (Mus musculus [30]): 100%
Activity (Mus musculus [31]): Dose-dependent effect
